MrgX1 ag – activates human MrgX1 receptor signaling | MrgX1-HEK293 cells, Fluo-4 calcium fluorescence, agonist mode; stronger effect = higher value | B-score at 10 µM | 0.44% of 310,000 active;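 active = calcium response B-score plate-corrected fluorescence ratio at least 3 library SD, with starting fluorescence B-score inside 5 SD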
Target sequence (Q96LB2 whole entry, looked up): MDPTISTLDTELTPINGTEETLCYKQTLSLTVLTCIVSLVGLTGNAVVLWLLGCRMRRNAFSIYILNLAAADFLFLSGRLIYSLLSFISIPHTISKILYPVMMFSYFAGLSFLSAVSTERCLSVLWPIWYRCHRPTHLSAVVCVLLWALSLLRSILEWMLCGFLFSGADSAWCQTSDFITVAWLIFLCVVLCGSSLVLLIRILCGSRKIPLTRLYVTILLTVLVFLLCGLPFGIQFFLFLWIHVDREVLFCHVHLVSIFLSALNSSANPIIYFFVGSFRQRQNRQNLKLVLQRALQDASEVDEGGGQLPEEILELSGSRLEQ
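Material: HEK293 cells stably expressing human MrgX1 receptor | Quantity: 15,000 cells per well | Times: Cells plated overnight, dye loaded 0.5 h 37 °C, 0.5 h room temperature | Measured by: Kinetic Fluo-4 NW fluorescence of intracellular calcium | Control set: Positive and negative controls per plate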
MrgX1 antagonist – antagonists of human MrgX1 receptor | MRGX1-HEK293 calcium flux, Fluo-4, BAM8-22 antagonism; stronger effect = lower value | AID 588676 | B-score at 10 µM | 1.3% of 310,000 active;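 active = calcium-response B-score plate-corrected more than 3 library SD below zero, starting fluorescence within 5 deviations, no agonist response on first addition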;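 note: peak minus trough fluorescence over baseline after final BAM8-22 challenge near maximal dose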
RGS4 act – RGS4 potentiation or activation; 0.92% of 310,000 active; HEK293 M3R/inducible RGS4, carbachol calcium flux Fluo4; stronger effect = lower value; B-score at 10 µM;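 active = B-score of the integrated calcium signal more than 4 SD below the library mean, with starting fluorescence not abnormally high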;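 note: negative B-score means reduced calcium response which marks RGS4 activation or potentiation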
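System – HEK293 FlpIn-TREx cells, stable M3R, doxycycline-inducible RGS4 · Reagent – ECmax carbachol challenge · Times – compound preincubation 20 min at room temperature before agonist · Technique – Fluo4 fluorescence kinetic imaging of calcium · Measure – B score of integrated Fluo4 ratio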
RGS4 inh – inhibitors of human RGS4; 0.45% of 310,000 active; AID 463165; P49798; B-score at 10 µM; HEK293 M3R/RGS4 inducible, Fluo-4 calcium flux; stronger effect = higher value; triggered by carbachol at its EC20;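 active = B-score, a plate-corrected calcium signal, over three deviations above library mean, with baseline fluorescence within five deviations of library mean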;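 note: RGS4 expression induced by doxycycline in cells with stable M3 receptor; B-score is computed from the integrated fluorescence ratio over baseline after carbachol; higher B-score means a larger calcium signal and so more RGS4 inhibition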
Target sequence (P49798 whole entry, looked up): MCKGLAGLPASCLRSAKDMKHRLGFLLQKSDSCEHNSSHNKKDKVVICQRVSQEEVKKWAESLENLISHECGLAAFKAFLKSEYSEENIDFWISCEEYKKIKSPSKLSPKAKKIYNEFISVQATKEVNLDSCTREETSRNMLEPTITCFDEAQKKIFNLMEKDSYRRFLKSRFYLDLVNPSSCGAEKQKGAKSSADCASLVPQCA
MrgX1 PAM – allosterically activates human MrgX1 receptor signaling. Q96LB2. 0.63% of 310,000 active. MrgX1-HEK293, Fluo-4 calcium flux, FDSS; stronger effect = higher value. B-score at 10 µM;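 active = plate-corrected calcium response at least 3 library SD above typical, normal starting fluorescence, not activating the receptor alone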;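 note: compound read alongside a low EC10 to EC30 dose of BAM8-22 agonist; peak minus trough fluorescence over baseline measured at the second addition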
MrgX1 ant reconf – human MrgX1 receptor antagonism, re-confirmation screen; shares compounds with MrgX1 antagonist; MrgX1-HEK293, BAM8-22 calcium flux, Fluo-4; stronger effect = lower value; remaining BAM8-22 calcium response % of control (stronger effect = lower value), % at 10 µM; 19% of 2,300 active; AID 602420;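 active = remaining agonist calcium response no higher than 100% minus 3 SD of agonist-only control wells, with starting fluorescence near control levels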;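 note: agonist BAM8-22 given at a near maximal EC90 to ECmax level; peak minus minimum fluorescence divided by baseline after agonist addition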
HEK293 Ca flux – counter-screen for MrgX1 antagonists: effect in parental HEK293 cells; fluorescence ratio F(max-min)/F0 at 10 µM; Fluo-4 calcium fluorescence, FDSS; shares compounds with MrgX1 antagonist; 2% of 4,000 active;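 active = duplicate-averaged calcium fluorescence ratio at least three times the standard deviation of buffer wells, a nonspecific response in parental cells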
HEK293 Ca counter – counter-screen for MrgX1 allosteric activators: effect in parental HEK293 cells; shares compounds with MrgX1 antagonist; parental HEK293 calcium flux, Fluo-4 fluorescence ratio; stronger effect = higher value; fluorescence ratio F(max-min)/F0 at 10 µM; 0.4% of 4,000 active;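 active = calcium fluorescence ratio, averaged over duplicates, at least 3 SD of the buffer-well ratio, meaning a nonspecific response in receptor-free cells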;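 note: untransfected parental HEK293 lacking MrgX1 used as counterscreen for MrgX1 allosteric activators; fluorescence change taken during the second addition on a kinetic imager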
HEK293 Ca cntr2 – MrgX1 activator counter-screen hit in parental HEK293 cells. 8.7% of 4,000 active. shares compounds with MrgX1 antagonist. fluorescence ratio F(max-min)/F0 at 10 µM. Fluo-4 calcium fluorescence (FDSS); stronger effect = higher value;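 active = calcium fluorescence ratio at least three times the spread of buffer wells, meaning a non-specific response in parental cells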
* = called active by the depositor; i = inactive; / = no result shown. A selection: hits, their analogues and other compounds. The true share with any hit is near 3.5%.

SMILES	MrgX1 ag	MrgX1 antagonist	RGS4 act	RGS4 inh	MrgX1 PAM	MrgX1 ant reconf	HEK293 Ca flux	HEK293 Ca counter	HEK293 Ca cntr2
CN(CC(=O)c1c(N)n(C)c(=O)n(C)c1=O)c1ccccc1	i	-5.8*	i	i	i	72%*	i	i	i
CCOc1ccc(C(NC(C)=O)c2ccc(OC)c(OC)c2)cc1 (stereo not drawn)	i	-4.9*	i	i	i	i	i	i	i
CCn1c(SCC(=O)Nc2cc(C)on2)nc2c1c(=O)n(C)c(=O)n2C	i	-7*	i	i	i	i	i	i	i
Clc1cccc2sc(-c3nnc(-c4ccccc4)o3)c(Cl)c12	i	i	i	i	i	/	/	/	/
O=C1CC(N2CCSCC2)C(=O)N1c1cccc(Br)c1 (stereo not drawn)	i	-9.1*	i	i	i	i	i	i	i
CCOC(=O)N1CCC(NC(=O)CC2C(=O)NCCN2Cc2ccccc2)CC1 (stereo not drawn)	i	i	i	i	i	/	/	/	/
CCOc1ccc(S(=O)(=O)Nc2cc(Cl)ccc2O)cc1	i	-4.6*	i	i	i	85%*	i	i	i
CC(=O)Oc1ccc(OC(C)=O)c(SCCCCCN2CCOCC2)c1	i	i	i	i	i	/	/	/	/
Clc1ccc(-c2nnc3n2-c2ccccc2SC3)cc1	i	i	i	i	i	/	/	/	/
CCC(=O)N1CCc2cc(Br)cc(S(=O)(=O)CC(=O)OC)c21	i	-5.9*	i	i	i	i	i	i	i
COC(=O)c1cccc(NC(=O)CSc2nc3cccnc3n2C)c1	i	-4.8*	/	/	i	74%*	i	i	i
Cc1ccc2nc(SC(C(=O)c3ccccc3)c3ccccc3)nc(C)c2c1 (stereo not drawn)	i	i	i	i	i	/	/	/	/
CC(C)NC(=O)c1cc2cc(Br)ccc2oc1=O	i	i	i	i	i	/	/	/	/
COc1cccc(C(O)c2nc3ccccc3n2C(C)C)c1OC (stereo not drawn)	i	i	i	i	i	/	/	/	/
Cc1ccc(-c2nnc(SCC(N)=O)n2C)cc1	i	-4.9*	i	i	i	i	i	i	i
Cc1ccc(NS(=O)(=O)c2cccc(C(=O)N3CCCCCC3)c2)cc1	i	-5.5*	i	i	i	i	i	i	i
COC(=O)c1cccnc1NC(=S)NC1CCCCC1	i	-4.8*	i	i	i	i	i	i	i
OCCC1CN(Cc2ccon2)CCN1Cc1ccc(F)c(F)c1 (stereo not drawn)	i	-8.5*	i	i	i	i	i	i	i
CCCn1c(SCc2ccccn2)nc2c1c(=O)n(C)c(=O)n2C	i	-7.8*	i	i	i	i	i	i	i
COc1ccc(NC(=O)CNS(=O)(=O)c2cccc3nonc23)c(OC)c1	i	-5.7*	i	i	i	i	i	i	i
CCOc1ccc(S(=O)(=O)NCCC(=O)NCC(c2ccc(OC)cc2)N2CCCCC2)cc1 (stereo not drawn)	i	i	i	i	i	/	/	/	/
CCOCCCNC(=S)N1CCN(c2nc(-c3ccc(F)cc3)cs2)CC1	i	-6.4*	i	i	i	71%*	i	i	i
COc1cccc(NC(=O)C2CCCN2C(=O)Nc2cccc(F)c2)c1 (stereo not drawn)	i	-4.9*	i	i	i	i	i	i	i
CCOc1ccc(NC(=S)NC(=O)C2CCCC2)cc1	i	-5.4*	i	i	i	i	i	i	i
O=S(=O)(c1ccccc1Cl)N1CCC(O)(c2ccc3c(c2)OCO3)CC1	i	-4.9*	i	i	i	i	i	i	i
SMILES	MrgX1 ag	MrgX1 antagonist	RGS4 act	RGS4 inh	MrgX1 PAM	MrgX1 ant reconf	HEK293 Ca flux	HEK293 Ca counter	HEK293 Ca cntr2
O=C(c1nn(Cc2ccccc2)c(=O)c2ccccc12)N1CCN(c2ccccn2)CC1	i	i	i	i	i	/	/	/	/
CC(=O)NNC(=O)c1[nH]c2ccc(Cl)cc2c1-c1ccccc1	i	i	i	i	i	/	/	/	/
CN(C)c1ccc(C(=O)Nc2cc(C(F)(F)F)ccc2-n2cncn2)cc1	i	-11*	i	i	i	i	i	i	i
CN(C)S(=O)(=O)c1cccc(NC(=O)CN2C(=O)C3C4C=CC(C4)C3C2=O)c1 (stereo not drawn)	i	-6.8*	i	i	i	i	i	i	i
C[C@]12C=CC(=O)C=C1CC[C@@H]1C2[C@@H](O)C[C@@]2(C)C1CC[C@]2(O)C(=O)COC(=O)CCC(=O)O (stereo partly drawn)	i	i	i	i	i	/	/	/	/
Cc1ccc(C)c(NC(=O)CCC(=O)NN=C2CCCC2)c1	i	i	i	i	i	/	/	/	/
CCOC(=O)c1cc2c(=O)n3ccccc3nc2n(Cc2ccco2)c1=NC(=O)c1cccnc1	i	-15*	i	i	i	i	i	i	i
C=CCn1c(-c2ccccc2[N+](=O)[O-])n[nH]c1=S	i	i	i	i	i	/	/	/	/
O=C(c1nc2ccc(Cl)cn2c1CN1CCC(O)CC1)N1CCc2ccccc2C1	i	-5.5*	i	i	i	i	i	i	i
O=C(NCCCN1CCCCC1)c1ccc(CS(=O)c2ccc(F)cc2)o1 (stereo not drawn)	i	i	i	i	i	/	/	/	/
N#Cc1c2n(cnc1=O)CCCCC2	i	-4.9*	i	i	i	i	i	i	i
COc1ccc2[nH]c(=O)c(CN(Cc3ccccc3)Cc3nnnn3CC3CCCO3)cc2c1 (stereo not drawn)	i	i	i	i	i	/	/	/	/
